Test results published in ChEMBL document CHEMBL1131301, “Tyrosine kinase inhibitors. 14. Structure-activity relationships for methylamino-substituted derivatives of 4-[(3-bromophenyl)amino]-6-(methylamino)-pyrido[3,4-d]pyrimidine (PD 158780), a potent and specific inhibitor of the tyrosine kinase activity of receptors for the EGF family of growth factors” (J Med Chem, 1998).
≈ marks a conversion by molar mass, not a printed value.

Experiments:
[1] = molecular target: T1, Epidermal growth factor receptor (Homo sapiens, UniProt P00533); assay: Inhibition of autophosphorylation of epidermal growth factor receptor in A431 cells in culture
[2] = Aqueous solubility ([…] degree C); assay type: physicochemical; conditions: for solubility: water, read-out: S; for S: buffer
[3] = molecular target: T1, Epidermal growth factor receptor; assay: Inhibit of phosphorylation of a tyrosine/glutamic acid copolymer by epidermal growth factor receptor prepared from human A431 carcinoma cell vesicles by immunoaffinity chromatography.
[4] = molecular target: T1, Epidermal growth factor receptor; assay: Inhibition of EGF-dependent autophosphorylation of EGF-R in A431 cells
[5] = molecular target: Receptor tyrosine-protein kinase erbB-2 (Homo sapiens, UniProt P04626); assay: Inhibition of heregulin-dependent autophosphorylation of ErbB2 receptor in MDA-MB-453 cells; assay type: functional, cell-based
SK-OV-3 [6] = assay: Difference in days for treated (T) and control (C) SKOV-3 tumor fragments to reach 750 mg in mice at 30 mg/kg ip dose, administration days 10-14,17-21,24-28; assay type: functional; conditions: route intraperitoneal
Mus musculus [7] = assay: Difference in days for treated (T) and control (C) EGFR tumor fragments to reach 750 mg in mice at 38 mg/kg ip dose, administration days 1-15; assay type: functional; conditions: route intraperitoneal
Mus musculus [8] = assay: Difference in days for treated (T) and control (C) EGFR tumor fragments to reach 750 mg in mice at 400 mg/kg peroral dose, administration days 1-15; assay type: functional; conditions: route oral
MCF7 [9] = assay: Difference in days for treated (T) and control (C) MCF-7 tumor fragments to reach 750 mg in mice at 25 mg/kg ip dose, administration days 1-15; assay type: functional; conditions: route intraperitoneal
MCF7 [10] = assay: Difference in days for treated (T) and control (C) MCF-7 tumor fragments to reach 750 mg in mice at 50 mg/kg ip dose, administration days 1-15; assay type: functional; conditions: route intraperitoneal
A-431 [11] = assay: Ratio of treated and control A431 median tumor mass*100% in mice at 100 mg/kg peroral dose, days 7-21 administration; assay type: functional; conditions: route oral
Procedure, shortened: (§1)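 Nude mice (NCr nu/nu, 18-22 g) were randomized and implanted sc with tumor fragments in the right axilla on day 0. Tumor lines were A431 epidermoid, NIH 3T3 fibroblasts transfected with human EGFR, and MCF-7 breast. Dosing was ip or oral, by average cage weight, with 6 mice/dose group. Vehicle was 6% dimethylacetamide/94% 50 mM sodium lactate pH 4.0 (suspension), or isethionate salt in water.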

Mus musculus [12] = assay: Ratio of treated and control EGFR median tumor mass*100% in mice at 38 mg/kg ip dose, days 1-15 administration; assay type: functional; conditions: route intraperitoneal; procedure, shortened: as §1
Mus musculus [13] = assay: Ratio of treated and control EGFR median tumor mass*100% in mice at 400 mg/kg peroral dose, days 1-15 administration; assay type: functional; conditions: route oral; procedure, shortened: as §1
MCF7 [14] = assay: Ratio of treated and control MCF-7 median tumor mass*100% in mice at 25 mg/kg ip dose, days 1-15 administration; assay type: functional; conditions: route intraperitoneal; procedure, shortened: as §1
MCF7 [15] = assay: Ratio of treated and control MCF-7 median tumor mass*100% in mice at 50 mg/kg ip dose, days 1-15 administration; assay type: functional; conditions: route intraperitoneal; procedure, shortened: as §1
A-431 [16] = assay: Difference in days for treated (T) and control (C) A431 tumors to reach 750 mg in mice at 75 mg/kg ip dose, days 7-21 administration; assay type: functional; conditions: route intraperitoneal; procedure, shortened: as §1
SK-OV-3 [17] = assay: Ratio of treated and control SKOV-3 median tumor mass*100% in mice at 30 mg/kg ip dose, days 10-14,17-21,24-28 administration; assay type: functional; conditions: route intraperitoneal
Mus musculus [18] = assay: Net reduction in EGFR tumor burden between the first and last treatments in mice at 400 mg/kg peroral dose, days 1-15 administration; assay type: functional; conditions: route oral
Procedure, shortened: (§2)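 NCr nu/nu nude mice (18-22 g) were randomized and implanted sc with A431 epidermoid, human-EGFR-transfected NIH 3T3 fibroblast, or MCF-7 breast tumor fragments in the right axilla on day 0. Dosing was ip or oral, by average cage weight, with 6 mice per dose group. Log net cell kill is the net reduction in tumor burden between the first and last treatments.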

Mus musculus [19] = assay: Net reduction in EGFR tumor burden between the first and last treatments in mice at 38 mg/kg ip dose, days 1-15 administration; assay type: functional; conditions: route intraperitoneal; procedure, shortened: as §1
MCF7 [20] = assay: Net reduction in MCF-7 tumor burden between the first and last treatments in mice at 25 mg/kg ip dose, days 1-15 administration; assay type: functional; conditions: route intraperitoneal; procedure, shortened: as §2
A-431 [21] = assay: Difference in days for treated (T) and control (C) A431 tumor fragments to reach 750 mg in mice at 100 mg/kg peroral dose, administration days 7-21; assay type: functional; conditions: route oral
MCF7 [22] = assay: Weight change in MCF-7 tumor bearing mice at 25 mg/kg ip dose, days 1-15 administration; assay type: functional; conditions: route intraperitoneal
MCF7 [23] = assay: Weight change in MCF-7 tumor bearing mice at 50 mg/kg ip dose, days 1-15 administration; assay type: functional, organism-based; parameters: dose 50 mg/kg
A-431 [24] = assay: Weight change in A431 tumor bearing mice at 100 mg/kg peroral dose, days 7-21 administration; assay type: functional; conditions: route oral
A-431 [25] = assay: Weight change in A431 tumor bearing mice at 75 mg/kg ip dose, days 7-21 administration; assay type: functional; conditions: route intraperitoneal
Mus musculus [26] = assay: Weight change of EGFR tumor bearing mice at 38 mg/kg ip dose, days 1-15 administration; assay type: functional; conditions: route intraperitoneal
Mus musculus [27] = assay: Weight change of EGFR tumor bearing mice at 400 mg/kg peroral dose, days 1-15 administration; assay type: functional
SK-OV-3 [28] = assay: Weight change in SKOV-3 tumor bearing mice at 30 mg/kg ip dose, days 10-14,17-21,24-28 administration; assay type: functional; conditions: route intraperitoneal
A-431 [29] = assay: Ratio of treated and control A431 median tumor mass*100% in mice at 75 mg/kg dose

T1 sequence (P00533 whole entry): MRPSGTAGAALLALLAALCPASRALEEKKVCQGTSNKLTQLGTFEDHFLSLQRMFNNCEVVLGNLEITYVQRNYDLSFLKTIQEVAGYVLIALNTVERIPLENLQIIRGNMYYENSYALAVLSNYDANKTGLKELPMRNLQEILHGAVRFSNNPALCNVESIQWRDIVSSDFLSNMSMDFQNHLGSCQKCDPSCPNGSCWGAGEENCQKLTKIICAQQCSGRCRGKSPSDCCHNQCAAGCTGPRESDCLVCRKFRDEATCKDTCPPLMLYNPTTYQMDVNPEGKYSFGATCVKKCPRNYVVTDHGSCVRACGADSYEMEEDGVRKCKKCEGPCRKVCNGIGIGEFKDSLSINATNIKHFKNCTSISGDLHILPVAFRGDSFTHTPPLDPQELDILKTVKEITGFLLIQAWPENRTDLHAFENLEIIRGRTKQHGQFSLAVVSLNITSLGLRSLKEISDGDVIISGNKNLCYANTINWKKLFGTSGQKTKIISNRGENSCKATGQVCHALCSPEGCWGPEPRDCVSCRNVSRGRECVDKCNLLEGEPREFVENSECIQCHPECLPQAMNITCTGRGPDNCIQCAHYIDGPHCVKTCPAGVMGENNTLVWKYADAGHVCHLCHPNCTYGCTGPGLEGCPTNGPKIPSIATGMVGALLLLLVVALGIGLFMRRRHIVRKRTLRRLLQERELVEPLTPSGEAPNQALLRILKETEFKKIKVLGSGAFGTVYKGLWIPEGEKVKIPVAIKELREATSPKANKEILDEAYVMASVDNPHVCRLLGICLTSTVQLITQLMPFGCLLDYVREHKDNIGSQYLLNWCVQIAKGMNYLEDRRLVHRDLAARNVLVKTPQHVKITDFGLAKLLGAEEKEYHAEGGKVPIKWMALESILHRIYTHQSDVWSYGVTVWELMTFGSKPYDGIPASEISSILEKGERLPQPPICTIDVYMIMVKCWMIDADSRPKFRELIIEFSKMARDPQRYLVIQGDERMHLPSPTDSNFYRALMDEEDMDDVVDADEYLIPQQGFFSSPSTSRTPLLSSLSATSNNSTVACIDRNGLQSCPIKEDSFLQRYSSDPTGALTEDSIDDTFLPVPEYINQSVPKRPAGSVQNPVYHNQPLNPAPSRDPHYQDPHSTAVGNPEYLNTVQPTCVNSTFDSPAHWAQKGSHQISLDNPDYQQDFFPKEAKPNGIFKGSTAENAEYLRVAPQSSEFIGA
Sequence of Receptor tyrosine-protein kinase erbB-2 (P04626 whole entry, the tested form may be a part): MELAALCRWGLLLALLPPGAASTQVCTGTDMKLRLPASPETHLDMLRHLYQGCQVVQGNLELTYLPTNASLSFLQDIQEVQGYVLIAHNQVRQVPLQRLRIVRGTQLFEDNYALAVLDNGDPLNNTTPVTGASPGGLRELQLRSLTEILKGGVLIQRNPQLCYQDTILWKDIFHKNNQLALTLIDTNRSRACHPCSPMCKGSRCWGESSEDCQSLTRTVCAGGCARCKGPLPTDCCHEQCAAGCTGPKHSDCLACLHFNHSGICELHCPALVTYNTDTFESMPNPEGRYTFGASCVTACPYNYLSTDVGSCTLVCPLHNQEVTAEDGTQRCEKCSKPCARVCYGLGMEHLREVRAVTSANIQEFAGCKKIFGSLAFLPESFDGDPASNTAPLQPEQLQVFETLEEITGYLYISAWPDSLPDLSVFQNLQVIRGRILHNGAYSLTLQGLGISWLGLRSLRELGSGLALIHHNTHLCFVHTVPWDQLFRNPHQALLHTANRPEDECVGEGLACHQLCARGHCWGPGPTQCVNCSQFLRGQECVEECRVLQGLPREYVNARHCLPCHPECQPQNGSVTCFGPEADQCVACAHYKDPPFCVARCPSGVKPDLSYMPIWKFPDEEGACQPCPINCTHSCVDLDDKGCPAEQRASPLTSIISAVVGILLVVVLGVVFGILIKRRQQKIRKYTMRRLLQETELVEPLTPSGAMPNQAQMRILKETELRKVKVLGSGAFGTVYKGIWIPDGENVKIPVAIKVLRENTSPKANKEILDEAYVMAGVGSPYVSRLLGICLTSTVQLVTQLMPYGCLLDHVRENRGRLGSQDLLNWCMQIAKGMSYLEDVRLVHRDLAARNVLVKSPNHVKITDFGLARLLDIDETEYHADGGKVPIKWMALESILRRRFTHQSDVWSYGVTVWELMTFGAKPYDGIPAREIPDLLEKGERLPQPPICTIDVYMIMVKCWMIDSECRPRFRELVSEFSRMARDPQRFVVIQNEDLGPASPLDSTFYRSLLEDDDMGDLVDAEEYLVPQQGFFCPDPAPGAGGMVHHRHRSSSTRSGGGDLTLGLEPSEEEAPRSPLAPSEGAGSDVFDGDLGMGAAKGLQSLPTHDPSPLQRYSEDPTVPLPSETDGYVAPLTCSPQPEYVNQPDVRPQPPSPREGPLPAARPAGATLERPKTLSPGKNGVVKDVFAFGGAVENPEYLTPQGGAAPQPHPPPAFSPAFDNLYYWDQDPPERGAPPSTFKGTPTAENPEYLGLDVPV

With `CN1CCN(c2cc3c(Nc4cccc(Br)c4)ncnc3cn2)CC1` the IC50 [1] was 102 nM, the solubility [2] was 2.5 mM (≈ 998 µg/mL) and the IC50 [3] was 6.4 nM.
`CNc1cc2c(Nc3cccc(Br)c3)ncnc2cn1` showed an IC50 [4] of 13 nM, a solubility [2] of 0.1 mM (≈ 33 µg/mL) and an IC50 [5] of 52 nM. For the same compound, the T-C (SK-OV-3 [6]) was 0.8 days, the T-C (Mus musculus [7]) was 3.7 days and the T-C (Mus musculus [8]) was 1.2 days. For the same compound, the T-C (MCF7 [9]) was 11.2 days, the T-C (MCF7 [10]) was 15.2 days and the T/C (A-431 [11]) was 38%. For the same compound, the T/C (Mus musculus [12]) was 38%, the T/C (Mus musculus [13]) was 67% and the T/C (MCF7 [14]) was 14%. It also gave a T/C (MCF7 [15]) of 27%, a T-C (A-431 [16]) of 8.4 days and a T/C (SK-OV-3 [17]) of 67%. The Net cell kill (Mus musculus [18]) was -1.3 log10, the log net cell kill (Mus musculus [19]) was -1 and the Net cell kill (MCF7 [20]) was -0.1 log10. For the same compound, the T-C (A-431 [21]) was 16 days, the Weight change (MCF7 [22]) was -0.2 g and the Weight change (MCF7 [23]) was “Weight gain”. For the same compound, the Weight change (A-431 [24]) was -1.3 g, the Weight change (A-431 [25]) was -0.8 g and the Weight change (Mus musculus [26]) was -0.1 g. The Weight change (Mus musculus [27]) was “Weight gain”, the Weight change (SK-OV-3 [28]) was -1.6 g and the T/C (A-431 [29]) was 41%.
`OCCN(CCO)CCNc1cc2c(Nc3cccc(Br)c3)ncnc2cn1` gave an IC50 [1] of 71 nM, a solubility [2] of 36 mM (≈ 16100 µg/mL) and an IC50 [3] of 0.93 nM.
For `Brc1cccc(Nc2ncnc3cnc(NCCc4ccccn4)cc23)c1`, the IC50 [1] was 8.1 nM, the solubility [2] was 17 mM (≈ 7160 µg/mL) and the IC50 [3] was 1.2 nM.
In the case of `Cc1cccc(Nc2ncnc3cnc(NCCc4c[nH]cn4)cc23)c1`, the S [2] is reported as > 30 mM and the IC50 [3] is reported as 1.3 nM.
In the case of `Cc1cccc(Nc2ncnc3cnc(NCCN4CCOCC4)cc23)c1`, the S [2] is reported as > 40 mM.
Work on `CN(CC(O)CO)c1cc2c(Nc3cccc(Br)c3)ncnc2cn1` (stereo not given) yielded a solubility [2] of 0.18 mM (≈ 72.8 µg/mL) and an IC50 [3] of 0.56 nM.
For `Cc1cccc(Nc2ncnc3cnc(NCCCN4CCOCC4)cc23)c1`, the S [2] was > 35 mM and the IC50 [3] was 1.8 nM.
For `Brc1cccc(Nc2ncnc3cnc(NCCCn4ccnc4)cc23)c1`, the IC50 [1] was 9.1 nM, the solubility [2] was 23 mM (≈ 9760 µg/mL) and the IC50 [3] was 1.7 nM.
Compound `Cc1nc(Nc2cccc(Br)c2)c2cc(NCCN3CCOCC3)ncc2n1` has an IC50 [3] of 117 nM.
Compound `OCCNc1cc2c(Nc3cccc(Br)c3)ncnc2cn1` has a solubility [2] of 0.02 mM (≈ 7.2 µg/mL) and an IC50 [3] of 0.19 nM.
`O=C(O)CNc1cc2c(Nc3cccc(Br)c3)ncnc2cn1` gave a solubility [2] of 5 mM (≈ 1870 µg/mL) and an IC50 [3] of 0.28 nM.
For `CN(CCO)c1cc2c(Nc3cccc(Br)c3)ncnc2cn1`, the solubility [2] was 0.11 mM (≈ 41.2 µg/mL) and the IC50 [3] was 0.22 nM.
With `Brc1cccc(Nc2ncnc3cnc(NCCc4c[nH]cn4)cc23)c1` the IC50 [1] was 6.3 nM, the solubility [2] was 15 mM (≈ 6150 µg/mL) and the IC50 [3] was 0.78 nM.
`CNc1cc2c(Nc3cccc(C(F)(F)F)c3)ncnc2cn1` gave an IC50 [3] of 1.1 nM.
In the case of `CN(CCO)CCNc1cc2c(Nc3cccc(Br)c3)ncnc2cn1`, the IC50 [1] is reported as 27 nM, the S [2] is reported as > 45 mM and the IC50 [3] is reported as 1.7 nM.
